Active and inactive are the calls of the source.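 Rule for the calls, unless noted: active = inhibition at or above 50% relative to wild type and mutant plate controls; inactive = inhibition below 50%.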
Legend:
[1] = inhibitors of TNFa-induced NFkB p65 translocation, primary screen, imaging, HUVEC, MLSMR starter and 10KST1 sets (AID 438;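 active = inhibition above 20% together with a positive visual image hit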;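 note: compound added about 3h40 before a 20 min TNFalpha stimulation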;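 for inhibition: signal is the nuclear over cytoplasmic p65 intensity ratio per well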); settings: HUVEC TNFa-induced p65 nuclear translocation; cell count: measured here: nuclei count (cytotoxicity indicator), at 2.08 µM; inhibition: at 2 µM, stronger effect = higher value, 0% TNFa-plus-vehicle, 100% no-TNFa wells
[2] = endothelial E-selectin expression blockers – imaging, HUVEC, immunofluorescence, MLSMR starter and 10KST1 sets, primary screen (AID 487;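 active = visually confirmed hit in the image check and inhibition above 20%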;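 for inhibition: signal is fraction of cell area covered by stained E-selectin grains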;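 for nuclei count: 100% = median nuclei count of all wells on the same plate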); settings: HUVEC TNFalpha-induced E-selectin immunofluorescence imaging, at 2 µM; inhibition: stronger effect = higher value; nuclei count: measured here: cell number, toxicity
[3] = Primary imaging screen for DUSP6 inhibitors that restore phospho-Erk in transfected HeLa cells, chemical complementation (AID 609;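 active = compounds giving at least 50% inhibition in the cell-based MKP-3 phosphatase rescue imaging test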;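 for inhibition: phospho-Erk level distribution per well compared with pooled transfected vehicle control wells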); settings: HeLa MKP-3 transfected, phospho-Erk imaging KS statistic, at 10 µM, cells stimulated with TPA for 15 min
[4] = biological target: Dual specificity protein phosphatase 6 (Homo sapiens) (UniProt Q16828); experiment: as above; settings: HeLa MKP-3 transfected, phospho-Erk imaging KS statistic; at 10 µM; stronger effect = higher value; cells stimulated with TPA for 15 min
Sequence of Dual specificity protein phosphatase 6 (Homo sapiens) (Q16828 whole entry, looked up): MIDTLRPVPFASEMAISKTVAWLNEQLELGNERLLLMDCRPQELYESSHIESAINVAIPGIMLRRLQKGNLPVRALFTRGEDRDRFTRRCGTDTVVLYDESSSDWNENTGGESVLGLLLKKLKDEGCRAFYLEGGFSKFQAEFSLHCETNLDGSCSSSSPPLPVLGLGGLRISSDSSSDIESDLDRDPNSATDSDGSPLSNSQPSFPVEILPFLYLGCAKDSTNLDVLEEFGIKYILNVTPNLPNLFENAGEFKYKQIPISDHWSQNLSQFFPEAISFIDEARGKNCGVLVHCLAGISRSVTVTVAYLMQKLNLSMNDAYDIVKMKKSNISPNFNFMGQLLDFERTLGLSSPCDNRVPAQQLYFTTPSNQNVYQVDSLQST

[5] = biological target: Voltage-gated potassium channel subunit beta-2 (Rattus norvegicus) (UniProt P62483); experiment: inhibitors of rat Kvbeta2 reductase activity – biochemical, NADPH fluorescence, primary screen (AID 622;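 active = fluorescence slope higher than the sample average by over 3 SD, cut at about -0.22 in these data, passing the limit was not always enough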;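 note: slope of raw intensity against log time taken from 70 to 1610 s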); settings: recombinant KvBeta, 4-cyanobenzaldehyde reduction, at 10 µM, stronger effect = higher value
Sequence of Voltage-gated potassium channel subunit beta-2 (Rattus norvegicus) (P62483 whole entry, looked up): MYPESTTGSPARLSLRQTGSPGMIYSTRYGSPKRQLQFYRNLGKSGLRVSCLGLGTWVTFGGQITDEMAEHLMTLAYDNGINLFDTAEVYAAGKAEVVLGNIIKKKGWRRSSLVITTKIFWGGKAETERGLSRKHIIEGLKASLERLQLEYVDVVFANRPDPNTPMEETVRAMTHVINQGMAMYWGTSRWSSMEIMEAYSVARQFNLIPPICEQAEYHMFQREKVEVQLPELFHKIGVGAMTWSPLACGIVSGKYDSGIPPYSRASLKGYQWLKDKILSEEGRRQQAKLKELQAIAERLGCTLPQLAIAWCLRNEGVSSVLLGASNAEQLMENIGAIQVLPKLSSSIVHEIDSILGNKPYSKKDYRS

[6] = biological target: Voltage-gated potassium channel subunit beta-2 (Rattus norvegicus) (UniProt P62483); experiment: enhancers of rat Kvbeta2 NADPH turnover – biochemical, NADPH fluorescence, primary screen (AID 623;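 active = NADPH fluorescence slope more negative than the mean of all samples by about 3 SD, 99.7% confidence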;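 note: fluorescence intensity change per second fitted from 20 to 320 s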); settings: Recombinant KvBeta, NADPH fluorescence decrease slope, 10 min; at 10 µM; stronger effect = lower value
[7] = biological target: Alpha-2C adrenergic receptor (Homo sapiens) (UniProt P18825); experiment: compounds altering alpha2C-coupled GIRK flux – cell-based, HEK293 alpha2C/GIRK1/2, thallium flux, primary screen (AID 624;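 active = fluorescence slope after compound addition differing from the mean of all screened samples at 99.7% confidence, in either direction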;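 note: slope of fluorescence ratio to pre-addition baseline per second over 15 to 24 s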); settings: thallium flux BTC fluorescence, at 10 µM, actives lie on both sides
Sequence of Alpha-2C adrenergic receptor (Homo sapiens) (P18825 whole entry, looked up): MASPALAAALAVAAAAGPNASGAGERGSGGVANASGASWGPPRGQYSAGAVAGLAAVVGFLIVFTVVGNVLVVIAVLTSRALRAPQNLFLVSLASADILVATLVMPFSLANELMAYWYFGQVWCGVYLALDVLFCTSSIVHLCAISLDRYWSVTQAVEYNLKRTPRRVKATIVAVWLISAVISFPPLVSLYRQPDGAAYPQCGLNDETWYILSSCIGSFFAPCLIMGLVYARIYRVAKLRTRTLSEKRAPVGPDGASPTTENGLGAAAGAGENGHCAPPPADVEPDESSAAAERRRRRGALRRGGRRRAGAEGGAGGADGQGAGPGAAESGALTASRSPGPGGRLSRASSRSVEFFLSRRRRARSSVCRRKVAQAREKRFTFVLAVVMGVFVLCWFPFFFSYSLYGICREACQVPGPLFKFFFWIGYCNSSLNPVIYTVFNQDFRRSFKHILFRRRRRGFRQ

[8] = inhibitors of larval lipid processing in zebrafish, primary screen, whole organism, PED6 fluorescence, gall bladder and intestine (AID 686;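 active = a full or partial loss of lipid-probe fluorescence in the fish gall bladder, intestine or both, judged by eye; inactive = no fluorescence loss, or compound toxic to the fish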;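 note: larvae 5 to 7 days old with five fish per well; signal comes from phospholipase A2 cleavage of quenched PED6 carried via bile; overnight exposure to compound and PED6 before scoring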); settings: Zebrafish larvae PED6 lipid processing, fluorescence scoring; screened at 20 µM (by protocol)
Outline: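 Test system – live zebrafish larvae aged 5-7 days, whole organism · Buffer or medium – E3 fish medium · Reagent – quenched phospholipase substrate PED6, 100 nM final, ingested by larvae · Doses – 20 µM single dose · Incubation – overnight compound and PED6 incubation · Technique – visual fluorescence microscopy scoring of gall bladder, gut · Read-out basis – visual per-well fluorescence inhibition score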

[9] = loss of swimming-algae plug formation – whole organism, Chlamydomonas reinhardtii, WT vs cilia-less mutant, absorbance, 96-well, primary screen (AID 463189); settings: Chlamydomonas reinhardtii gravitaxis, OD600 absorbance, 2 days; at 10 µM; stronger effect = higher value;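 note: 0% = wild type cc124 cells in DMSO and 100% = ciliumless bld1 mutant cells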
[10] = measured here: cell density z-score
[11] = measured here: nuclear c-Myc green intensity z-score
[12] = measured here: nuclear pErk red intensity z-score, stronger effect = higher value

| Compound | cell count [1] | inhibition [1] | inhibition [2] | nuclei count [2] [%] | z-score [3, 10] | z-score [3, 11] | z-score [3, 12] | inhibition [4] | fluorescence slope [5] | NADPH fluorescence slope [6] | slope [7] | outcome [8] | inhibition [9] |
| --- | --- | --- | --- | --- | --- | --- | --- | --- | --- | --- | --- | --- | --- |
| CC1(C)Cc2c(C#N)c(SCC(=O)c3ccccc3)nc(N3CCCC3)c2CO1 | 520 | -6.5% (inactive) | 15.1% (inactive) | 115 | 1.33 | -0.926 | -0.674 | 9.82% (inactive) | -0.395 (inactive) | 8.2e-06 (inactive) | 0.00654 (inactive) | inactive | 46.4% (inactive) |
| N#CC1=C(SCc2ccccc2)NC2=C(C(=O)CCC2)C1c1ccc2c(c1)OCO2 (stereo unspecified) | 490 | -28.9% (inactive) | -54.8% (inactive) | 138 | 0.352 | -1.14 | -1.35 | -4.27% (inactive) | -0.525 (inactive) | -5.3e-05 (inactive) | 0.0074 (inactive) | inactive | -2.38% (inactive) |
| Cc1ccc2[nH]c3c(N4CCCCCC4)ncnc3c2c1 | 377 | -11.4% (inactive) | -85.7% (inactive) | 159 | 1.13 | -0.284 | -0.123 | -3.5% (inactive) | -0.44 (inactive) | -0.000151 (inactive) | 0.00355 (inactive) | inactive | -9.6% (inactive) |
| Cc1nnc2n(-c3ccccc3)c(=O)c3c4c(sc3n12)COC(C(C)C)C4 (stereo unspecified) | 542 | -6.5% (inactive) | -106% (inactive) | 177 | -0.97 | 1.36 | -0.55 | -0.608% (inactive) | -0.357 (inactive) | -2.6e-05 (inactive) | 0.00506 (inactive) | inactive | -3.02% (inactive) |
| CC1(C)Cc2c(C#N)c(NCc3ccco3)nc(-c3ccco3)c2CO1 | 598 | 3.9% (inactive) | -12.9% (inactive) | 178 | 0.978 | -1.81 | 0.89 | -6.86% (inactive) | -0.29 (inactive) | -9.7e-06 (inactive) | 0.00397 (inactive) | active; weak signal in gallbladder and intestine | 53.9% (active) |
| CC(=O)c1c(C)c2c(n1CCN(C)C)CCCC2 | 518 | -10% (inactive) | 17.6% (inactive) | 93.6 | -0.53 | 2.44 | 1.25 | -11.5% (inactive) | -0.521 (inactive) | -1.7e-05 (inactive) | 0.0146 (active) | inactive | -13.1% (inactive) |
| CN1CCN(CCCCOc2ccc(F)cc2)CC1 | 488 | -6.3% (inactive) | -39.9% (inactive) | 114 | 1.94 | -1.66 | 1.15 | 7.48% (inactive) | -0.483 (inactive) | -0.00016 (inactive) | 0.00459 (inactive) | inactive | 30.4% (inactive) |
| COc1ccc(C(CC(=O)O)NC(=O)OC(C)(C)C)cc1 (stereo unspecified) | 352 | -12.3% (inactive) | -60.6% (inactive) | 167 | 0.0535 | 0.856 | 1.62 | -7.01% (inactive) | -0.414 (inactive) | -0.000134 (inactive) | 0.00454 (inactive) | inactive | -3.6% (inactive) |
| COc1ccc(S(=O)(=O)N2CCC(N3CCCCC3)CC2)cc1 | 454 | -22.7% (inactive) | -217% (inactive) | 148 | 0.445 | -1.43 | -2.35 | 29.3% (inactive) | -0.314 (inactive) | -2e-05 (inactive) | 0.00443 (inactive) | inactive | 68% (active) |
| CC(=O)OCc1c(COC(C)=O)[n+](=O)c2ccccc2n1[O-] | 523 | -7% (inactive) | -114% (inactive) | 156 | 0.0201 | -0.163 | -0.453 | 2.46% (inactive) | -0.322 (inactive) | 1.5e-05 (inactive) | 0.00492 (inactive) | inactive | 17% (inactive) |
| CCNc1nc(Oc2ccccc2)nc(OC(C)C(=O)OCC)n1 (stereo unspecified) | 674 | 1.4% (inactive) | -19.3% (inactive) | 172 | -0.682 | -0.0206 | 2.56 | -2.07% (inactive) | -0.532 (inactive) | -6.7e-05 (inactive) | 0.00506 (inactive) | inactive | -3.35% (inactive) |
| c1ccc(-c2nn3c(C4CCCCC4)nnc3s2)cc1 | 527 | -1.4% (inactive) | -81.3% (inactive) | 142 | -0.66 | 0.347 | 1.15 | -18.6% (inactive) | -0.435 (inactive) | -8.4e-05 (inactive) | 0.00411 (inactive) | inactive | 6.49% (inactive) |
| CCC1(C)Cc2c(sc3nc4n(c(=O)c23)CCS4)CO1 (stereo unspecified) | 596 | -14.8% (inactive) | -109% (inactive) | 182 | -1.93 | -0.473 | 1.15 | -6.86% (inactive) | -0.336 (inactive) | -1e-05 (inactive) | 0.00519 (inactive) | inactive | 5.08% (inactive) |
| CCCSc1nnc2n(-c3ccccc3OC)c(=O)c3c4c(sc3n12)CCC4 | 523 | -14.8% (inactive) | -63.5% (inactive) | 171 | 1.08 | -1.06 | -0.347 | 7.73% (inactive) | -0.358 (inactive) | -3.5e-05 (inactive) | 0.00552 (inactive) | inactive | 11.2% (inactive) |
| O=C1OC(Nc2ccc(Br)cc2F)c2ccccc21 (stereo unspecified) | 426 | -1.6% (inactive) | -16.9% (inactive) | 149 | 0.057 | -0.568 | 0.211 | -2.91% (inactive) | -0.383 (inactive) | -4.6e-05 (inactive) | 0.00575 (inactive) | inactive | -4.19% (inactive) |
| O=CNC(=O)c1ccccc1C(=O)O | 545 | -5.9% (inactive) | -60.7% (inactive) | 162 | 1.01 | -0.571 | -1.1 | 11.9% (inactive) | -0.522 (inactive) | -2.4e-05 (inactive) | 0.00526 (inactive) | inactive | 28.5% (inactive) |
| COCCCNc1nc2c(c(=O)n(C)c(=O)n2C)n1Cc1cccc(OC)c1 | 434 | -9.7% (inactive) | -93.1% (inactive) | 190 | 2.25 | -1.46 | -1.41 | 4.37% (inactive) | -0.325 (inactive) | 1.1e-05 (inactive) | 0.00428 (inactive) | inactive | -3.39% (inactive) |
| Cc1cc(C)n(CC(=O)N2c3ccccc3Sc3ccccc32)n1 | 563 | -0.4% (inactive) | -139% (inactive) | 139 | 0.655 | 0.867 | -0.852 | 15.9% (inactive) | -0.508 (inactive) | -4.4e-05 (inactive) | 0.00518 (inactive) | inactive | 14.7% (inactive) |
| Cn1c(=O)cc(NCc2ccccc2)[nH]c1=O | 451 | -5.5% (inactive) | -114% (inactive) | 164 | 1.39 | -0.42 | -0.956 | -0.624% (inactive) | -0.333 (inactive) | 5.7e-06 (inactive) | 0.00621 (inactive) | inactive | -4.62% (inactive) |
| CCC1(C)Cc2ccccc2-c2nc(NCCO)n(-c3ccccc3)c(=O)c21 (stereo unspecified) | 467 | 0.9% (inactive) | -104% (inactive) | 137 | -0.977 | 0.92 | 0.687 | -14% (inactive) | -0.0137 (active) | 6.5e-06 (inactive) | 0.00569 (inactive) | inactive | -9.34% (inactive) |
| CCCCNc1nc2c(c(=O)n(C)c(=O)n2C)n1Cc1cccc(OC)c1 | 452 | -7.7% (inactive) | -133% (inactive) | 175 | 0.299 | -0.341 | -1.15 | -5.62% (inactive) | -0.378 (inactive) | -1.6e-05 (inactive) | 0.00373 (inactive) | active; weak signal in gallbladder and intestine | 1.32% (inactive) |
| CCOC(=O)C1CCCN(c2nc3ccccc3nc2C(C#N)C(=O)OCCOC)C1 (stereo unspecified) | 542 | -14.7% (inactive) | -102% (inactive) | 160 | 0.574 | 2.29 | -0.983 | 4.72% (inactive) | -0.48 (inactive) | -4.8e-05 (inactive) | 0.0042 (inactive) | active; weak signal in gallbladder and intestine | 6.3% (inactive) |
| COCCCNC(=O)c1c(N)n(/N=C/c2cccs2)c2nc3ccccc3nc12 | 342 | -11.1% (inactive) | 4.6% (inactive) | 125 | 0.439 | -0.623 | -0.0865 | 17.4% (inactive) | -0.266 (inactive) | -5.1e-05 (inactive) | 0.00731 (inactive) | inactive | 24.1% (inactive) |
| CCOC(=O)COc1nc(N(C)C)nc(N(C)C)n1 | 634 | -15% (inactive) | -349% (inactive) | 183 | 0.237 | 0.0213 | 0.713 | 7.48% (inactive) | -0.492 (inactive) | -0.000101 (inactive) | 0.00583 (inactive) | inactive | -0.47% (inactive) |
| O=C(O)C1CCCCN1S(=O)(=O)c1cccc2nsnc12 (stereo unspecified) | 488 | 9.4% (inactive) | -8.1% (inactive) | 93.9 | -0.854 | 0.334 | -0.543 | -6.06% (inactive) | -0.498 (inactive) | -3.9e-05 (inactive) | 0.0076 (inactive) | inactive | -16.5% (inactive) |
| Cc1nnc2n(-c3ccccc3)c(=O)c3c4c(sc3n12)CC(C)CC4 (stereo unspecified) | 573 | -1.3% (inactive) | 37.3% (inactive) | 92.6 | -0.0616 | 0.767 | -0.493 | 16.1% (inactive) | -0.396 (inactive) | 1.3e-06 (inactive) | 0.00538 (inactive) | inactive | -24.5% (inactive) |
| CSc1nc(Oc2ccc(=O)[nH]n2)nc(N(C)C)n1 | 619 | -0.7% (inactive) | -20.1% (inactive) | 148 | -0.384 | -0.165 | 1.66 | -2.69% (inactive) | -0.314 (inactive) | 2.2e-06 (inactive) | 0.00466 (inactive) | inactive | 9.17% (inactive) |

Source: PubChem BioAssay
